Results collected from several papers.
Compare with care: the assays were run in different laboratories.
Target: Serine/threonine-protein kinase NLK (NLK, Homo sapiens, UniProt Q9UBE8)
One construct used (Q9UBE8 1-527): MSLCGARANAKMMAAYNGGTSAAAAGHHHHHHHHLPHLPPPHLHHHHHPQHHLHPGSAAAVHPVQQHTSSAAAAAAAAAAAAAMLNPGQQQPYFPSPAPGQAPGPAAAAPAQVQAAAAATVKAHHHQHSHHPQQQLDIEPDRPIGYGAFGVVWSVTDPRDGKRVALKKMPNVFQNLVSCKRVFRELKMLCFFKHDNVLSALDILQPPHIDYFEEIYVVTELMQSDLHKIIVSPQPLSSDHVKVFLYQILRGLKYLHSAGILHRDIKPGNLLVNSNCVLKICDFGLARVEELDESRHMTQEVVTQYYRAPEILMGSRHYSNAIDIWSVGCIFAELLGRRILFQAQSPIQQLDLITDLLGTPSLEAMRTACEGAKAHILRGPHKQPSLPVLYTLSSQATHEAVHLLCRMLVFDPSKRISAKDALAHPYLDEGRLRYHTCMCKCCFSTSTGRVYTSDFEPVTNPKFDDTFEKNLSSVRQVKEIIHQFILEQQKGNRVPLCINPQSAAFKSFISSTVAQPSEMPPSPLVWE

Cn1cc(-c2cc(F)cc(N3CCn4c(cc5c4CCCC5)C3=O)c2CO)cc(Nc2ccc(N3CCN(C4COC4)CC3)cn2)c1=O
inhibition (enzyme activity; inhibitor; 0.1 µM): -4%

Cc1nn(C)cc1-c1nc2c(N3CCN(Cc4ccc(Cl)cc4)CC3)c(Cl)cnc2[nH]1
remaining binding (binding; competition with immobilised ligand; 1 µM): 72%

Cn1cc(-c2cccc(N3CCc4c(sc5c4CC(C)(C)C5)C3=O)c2CO)cc(Nc2ccncn2)c1=O
inhibition (enzyme activity; inhibitor; 1 µM): -10%

Cn1cncc1[C@@](O)(COc1ccc(C#N)cc1-c1ccc(OC(F)(F)F)cc1)c1ccc(C#N)cc1
remaining binding (cell-free assay; competition with immobilised ligand; 1 µM): 100%

COc1ncccc1-c1cnn2ccc(N3CCN(C(=O)OC(C)C)CC3)nc12
remaining binding (binding; competition with immobilised ligand; 1 µM): 100%

COc1cc(Nc2ncc(F)c(Nc3ccc4c(n3)NC(=O)C(C)(C)O4)n2)cc(OC)c1OC
inhibition (binding; 10 µM): 0%

O=c1[nH]c2ccccc2n1C1CCN(Cc2ccc(-c3[nH]c4cc5ncnc5cc4nc3-c3ccccc3)cc2)CC1
remaining signal (cell-free assay; 0.5 µM): 104%

Nc1ncc(-c2nc(N3CCOCC3)nc(N3CCOCC3)n2)c(C(F)F)n1
remaining binding (binding; competition with immobilised ligand; 10 µM): 88%

N#CC1(c2ccccn2)CCN(Cc2cc(C(=O)O)c(=O)n3ccccc23)CC1
remaining binding (cell-free assay; competition with immobilised ligand; 1 µM): 100%
